Laboratory results from ChEMBL document CHEMBL1135254, “Novel N-[1-(1-substituted 4-piperidinylmethyl)-4-piperidinyl]benzamides as potent colonic prokinetic agents” (Bioorg Med Chem Lett, 2002).

Experiments:
[1] = molecular target: 5-hydroxytryptamine receptor 4 (Cavia porcellus, UniProt O70528); test: Inhibitory activity against 5-hydroxytryptamine 4 receptor of guinea pig striatum using [3H]GR-113808 as radioligand; type: tissue-based
[2] = test system: Canis familiaris; test: Gastrointestinal motility was reported after intravenous administration at a dose 1 mg/kg to dogs in stomach; type: functional, Canis lupus familiaris
Summary of the method: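 Contractions were recorded by force transducers implanted on the gastric antrum and analyzed by computer. The motor index is the area between the contraction wave and baseline, i.e. amplitude (voltage) × time in min over a fixed period. The index for the 30 min after dosing is expressed as a percentage of that for the 30 min before.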

[3] = test system: Canis familiaris; test: Gastrointestinal motility was reported after intravenous administration at a dose 1 mg/kg to dogs as induction number of GMC (gaint migrating contractions); type: functional, Canis lupus familiaris
Summary of the method: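 Colonic contractions were recorded by a force transducer implanted on the ascending colon and analyzed by computer. Colonic motility is expressed as the number of giant migrating contractions induced after dosing.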

[4] = species on record: Mus musculus; test: Dose at which the compound induced fecal excretion in mice; type: organism-based, Feces; conditions: in vivo
Summary of the method: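 Unfasted mice were dosed subcutaneously, and fecal excretion was the read-out.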

Sequence of 5-hydroxytryptamine receptor 4 (O70528 whole entry): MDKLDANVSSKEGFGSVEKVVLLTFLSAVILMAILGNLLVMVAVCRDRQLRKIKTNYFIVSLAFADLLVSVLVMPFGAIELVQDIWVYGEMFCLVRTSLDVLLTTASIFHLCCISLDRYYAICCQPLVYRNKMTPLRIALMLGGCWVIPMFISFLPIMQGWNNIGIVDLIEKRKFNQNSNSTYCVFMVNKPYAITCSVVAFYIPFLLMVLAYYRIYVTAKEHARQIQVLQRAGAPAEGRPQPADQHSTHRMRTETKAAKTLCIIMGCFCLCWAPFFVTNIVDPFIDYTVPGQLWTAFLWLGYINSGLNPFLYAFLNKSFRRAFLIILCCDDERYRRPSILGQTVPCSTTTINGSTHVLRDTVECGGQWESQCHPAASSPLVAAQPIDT

## COc1cc(N)c(Cl)cc1C(=O)NC1CCN(CC2CCN(C(=O)CCN)CC2)CC1
[1]
  IC50: 9.5 nM
[2]
  Gastric motor index, % of pre-dose: 107%
[3]
  Induction number: 3

## COc1cc(N)c(Cl)cc1C(=O)NC1CCN(CC2CCN(CCCN)CC2)CC1
[1]
  IC50: 13.4 nM
[2]
  Gastric motor index, % of pre-dose: 151%
[3]
  Induction number: 7

## COc1cc(N)c(Cl)cc1C(=O)NC1CCN(CC2CCN(CCN)CC2)CC1
[1]
  IC50: 14.3 nM
[2]
  Gastric motor index, % of pre-dose: 127%

## CCOc1cc(N)c(Cl)cc1C(=O)NCC1CN(Cc2ccc(F)cc2)CCO1 (stereo not drawn) [MOSAPRIDE]
[1]
  IC50: 113 nM
[2]
  Gastric motor index, % of pre-dose: 188%

## COc1cc(N)c(Cl)cc1C(=O)NC1CCN(CC2CCN(C(=O)C(C)N)CC2)CC1 (stereo not drawn)
[1]
  IC50: 5.06 nM
[2]
  Gastric motor index, % of pre-dose: 127%

## COc1cc(N)c(Cl)cc1C(=O)NC1CCN(CC2CCN(C(=O)CCCN)CC2)CC1
[1]
  IC50: 3.99 nM
[2]
  Gastric motor index, % of pre-dose: 130%
[3]
  Induction number: 5

## CCCC(N)C(=O)N1CCC(CN2CCC(NC(=O)c3cc(Cl)c(N)cc3OC)CC2)CC1 (stereo not drawn)
[1]
  IC50: 2.57 nM
[2]
  Gastric motor index, % of pre-dose: 117%
[3]
  Induction number: 1

## COc1cc(N)c(Cl)cc1C(=O)NC1CCN(CC2CCN(C(=O)CN)CC2)CC1
[1]
  IC50: 9.3 nM
[2]
  Gastric motor index, % of pre-dose: 165%
[3]
  Induction number: 5

## COc1cc(N)c(Cl)cc1C(=O)NC1CCN(CC2CCN(CCCNS(C)(=O)=O)CC2)CC1
[1]
  IC50: 21.1 nM
[2]
  Gastric motor index, % of pre-dose: 151%
[3]
  Induction number: 2

## COc1cc(N)c(Cl)cc1C(=O)NC1CCN(C(=O)C2CCN(C(=O)CCCN)CC2)CC1
[1]
  IC50: 425 nM
[2]
  Gastric motor index, % of pre-dose: 132%
[3]
  Induction number: 2

## COc1cc(N)c(Cl)cc1C(=O)NCC(O)CN1CCC(CN2CCC(N)CC2)CC1 (stereo not drawn)
[1]
  IC50: 40.6 nM

## COc1cc(N)c(Cl)cc1C(=O)NC1CCN(CC2CCN(CCCCN)CC2)CC1
[1]
  IC50: 6.47 nM
[2]
  Gastric motor index, % of pre-dose: 148%
[3]
  Induction number: 6
[4]
  Dose: > 1 mg/kg

## COc1cc(N)c(Cl)cc1C(=O)NC1CCN(CC2CCN(C(=O)C(N)C(C)C)CC2)CC1 (stereo not drawn)
[1]
  IC50: 2.53 nM
[2]
  Gastric motor index, % of pre-dose: 147%

## COc1cc(N)c(Cl)cc1C(=O)NC1CCN(CC2CCN(C(=O)C(C)(C)N)CC2)CC1
[1]
  IC50: 2.6 nM
[2]
  Gastric motor index, % of pre-dose: 112%

## COc1cc(N)c(Cl)cc1C(=O)NC1CCN(CC2CCN(C(=O)C(C)CN)CC2)CC1 (stereo not drawn)
[1]
  IC50: 5.08 nM
[2]
  Gastric motor index, % of pre-dose: 121%

## COc1cc(N)c(Cl)cc1C(=O)NC1CCN(CC2CCN(C(=O)CCCCN)CC2)CC1
[1]
  IC50: 3.91 nM
[2]
  Gastric motor index, % of pre-dose: 112%

## COc1cc(N)c(Cl)cc1C(=O)NC1CCN(CC2CCN(CCCCCN)CC2)CC1
[1]
  IC50: 11.2 nM
[2]
  Gastric motor index, % of pre-dose: 194%
[3]
  Induction number: 4

## COc1cc(N)c(Cl)cc1C(=O)NC1CCN(CC2CCN(CC(O)CN)CC2)CC1 (stereo not drawn)
[1]
  IC50: 14.4 nM
[2]
  Gastric motor index, % of pre-dose: 121%

## COc1cc(N)c(Cl)cc1C(=O)NC1CCN(CC2CCN(CC(C)CN)CC2)CC1 (stereo not drawn)
[1]
  IC50: 14.3 nM
[2]
  Gastric motor index, % of pre-dose: 177%
[3]
  Induction number: 1
